{
  "source": "ChEMBL document CHEMBL1157470",
  "about": "“Hydrolytic reactivity trends among potential prodrugs of the O2-glycosylated diazeniumdiolate family. Targeting nitric oxide to macrophages for antileishmanial activity” (J Med Chem, 2008)",
  "key": {"[1]": {"assay": "Chemical stability assessed as half life of hydrolysis in 0.05 M citrate buffer at pH 4.6", "format": "physicochemical", "how_it_was_run": "(§1)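 Hydrolysis at 37 °C in 1.0 M NaOH, 0.1 M phosphate pH 7.4, or 0.05 M citrate pH 3.8–4.6, followed as first-order loss of the diazeniumdiolate UV absorbance at λmax. k from the ln(At − Ainf) versus time slope; Ainf was extrapolated when the reaction was incomplete. NaOH runs were followed in a thermostated diode-array cell.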"}, "[2]": {"assay": "Chemical stability assessed as half life of hydrolysis in at pH 14", "format": "physicochemical", "conditions": "1.0 M NaOH", "how_it_was_run": "as §1"}, "[3]": {"assay": "Stability assessed as nitrite release in presence of human placenta N-acetyl-glucosaminidase measured per mole of glycoside in 0.1 M phosphate buffer at pH 7.4 at 0.10 mM by Griess reagent assay", "format": "ADME", "conditions": "pH 7.4, 100 µM", "how_it_was_run": "(§2)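 37 °C in 0.1 M phosphate pH 7.4 with 0.05 mM DTPA. Jack bean N-acetylglucosaminidase at 0.11 units/mL or human placenta enzyme at 0.044 units/mL; substrate 0.10 or 0.16 mM initial. NO measured by chemiluminescence until evolution stopped, with the curve integrated per mole glycoside. Nitrite in the remaining solution measured by Griess. Enzyme activity verified with PNP-NAG.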"}, "[4]": {"assay": "Stability in iNOS deficient mouse macrophage assessed as increase in nitric oxide accumulation at 0.25 mM after 24 hrs", "format": "ADME, cell-based", "conditions": "250 µM", "how_it_was_run": "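Glycoside (0.25 mM initial) incubated 24 h at 37 °C in PBS, in RPMI with 2.5% fetal calf serum, or in that medium while culturing iNOS-deficient mouse peritoneal macrophages. Nitrite in supernatant measured by Griess. Triplicates, mean; one of two experiments.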"}, "[5]": {"assay": "Stability assessed as nitric oxide release in presence of human placenta N-acetyl-glucosaminidase measured per mole of glycoside in 0.1 M phosphate buffer at pH 7.4 at 0.10 mM […]", "format": "ADME", "conditions": "pH 7.4, 100 µM", "how_it_was_run": "as §2"}, "[6]": {"assay": "Stability assessed as nitrite release in presence of Jack bean N-acetyl-glucosaminidase measured per mole of glycoside in 0.1 M phosphate buffer at pH 7.4 at 0.10 mM by Griess reagent assay", "format": "ADME", "conditions": "pH 7.4, 100 µM", "how_it_was_run": "as §2"}, "[7]": {"assay": "Stability assessed as nitric oxide release in presence of Jack bean N-acetyl-glucosaminidase measured per mole of glycoside in 0.1 M phosphate buffer at pH 7.4 at 0.10 mM […]", "format": "ADME", "conditions": "pH 7.4, 100 µM", "how_it_was_run": "as §2"}, "[8]": {"assay": "Chemical stability assessed as half life of hydrolysis in 0.1 M phosphate buffer at pH 7.4", "format": "physicochemical", "how_it_was_run": "as §1"}, "[9]": {"assay": "Stability assessed as nitric oxide release in presence of human placenta N-acetyl-glucosaminidase measured per mole of glycoside in 0.1 M phosphate buffer at pH 7.4 at 0.16 mM […]", "format": "ADME", "conditions": "pH 7.4, 160 µM", "how_it_was_run": "as §2"}, "[10]": {"assay": "Stability assessed as nitrite release in presence of Jack bean N-acetyl-glucosaminidase measured per mole of glycoside in 0.1 M phosphate buffer at pH 7.4 at 0.16 mM by Griess reagent assay", "format": "ADME", "conditions": "pH 7.4, 160 µM", "how_it_was_run": "as §2"}, "[11]": {"assay": "Stability assessed as nitric oxide release in presence of Jack bean N-acetyl-glucosaminidase measured per mole of glycoside in 0.1 M phosphate buffer at pH 7.4 at 0.16 mM […]", "format": "ADME", "conditions": "pH 7.4, 160 µM", "how_it_was_run": "as §2"}, "[12]": {"assay": "Stability in iNOS-deficient mouse peritoneal macrophages in RPMI medium assessed as increase in nitric oxide release at 0.25 mM after 24 hrs", "conditions": "250 µM"}, "[13]": {"assay": "Stability assessed as nitrite release in presence of human placenta N-acetyl-glucosaminidase measured per mole of glycoside in 0.1 M phosphate buffer at pH 7.4 at 0.16 mM by Griess reagent assay", "format": "ADME", "conditions": "pH 7.4, 160 µM", "how_it_was_run": "as §2"}, "[14]": {"assay": "Chemical stability assessed as half life of hydrolysis in 0.05 M citrate buffer at pH 3.8", "format": "physicochemical", "how_it_was_run": "as §1"}, "[15]": {"assay": "Chemical stability assessed as half life of hydrolysis in 0.5 M glycine/sodium hydroxide buffer at pH 10.0", "format": "physicochemical", "conditions": "in the assay text read “0.05 M glycine” for “0.5 M glycine”", "how_it_was_run": "(§3)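 Half-lives at 37 °C across buffers from pH 4.0 to 14 (1.0, 0.10 and 0.0125 M NaOH; 0.05 M glycine/NaOH pH 10.0; 0.10 M phosphate pH 8.1 and 7.4; 0.05 M citrate pH 4.0). UV decay of the diazeniumdiolate chromophore at λmax. First-order k from the slope of ln(At − Ainf) versus time.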"}, "[16]": {"assay": "Chemical stability assessed as half life of hydrolysis in 0.10 M sodium hydroxide buffer at pH 13.0", "format": "physicochemical", "how_it_was_run": "as §3"}, "[17]": {"assay": "Chemical stability assessed as half life of hydrolysis in 0.10 M phosphate buffer at pH 8.1", "format": "physicochemical", "how_it_was_run": "as §3"}, "[18]": {"assay": "Chemical stability assessed as half life of hydrolysis in 0.05 M citrate buffer at pH 4.0", "format": "physicochemical", "how_it_was_run": "as §3"}, "[19]": {"assay": "Chemical stability assessed as half life of hydrolysis in 1.0 M sodium hydroxide buffer at pH 14.0", "format": "physicochemical", "how_it_was_run": "as §3"}, "[20]": {"assay": "Chemical stability assessed as half life of hydrolysis in 0.10 M phosphate buffer at pH 7.4", "format": "physicochemical", "how_it_was_run": "as §1"}, "[21]": {"assay": "Chemical stability assessed as half life of hydrolysis in 0.0125 M sodium hydroxide buffer at pH 12.1", "format": "physicochemical", "how_it_was_run": "as §3"}},
  "data": [
    {"smiles": "CCN(CC)/[N+]([O-])=N/O[C@@H]1O[C@H](CO)[C@@H](O)[C@H](O)[C@H]1O", "values": [
      {"measurement": "t1/2", "setting": "[1]", "value": "> 240", "unit": "h"},
      {"measurement": "t1/2", "setting": "[2]", "value": 0.035, "unit": "h"}
    ]},
    {"smiles": "CCN(CC)/[N+]([O-])=N/O[C@@H]1O[C@H](CO)[C@@H](O)[C@H](O)[C@H]1NC(C)=O", "values": [
      {"measurement": "Activity", "setting": "[3]", "value": 0.24, "unit": "mol/mol"},
      {"measurement": "Activity", "setting": "[4]", "value": 2},
      {"measurement": "Activity", "setting": "[5]", "value": 1.73, "unit": "mol/mol"},
      {"measurement": "Activity", "setting": "[6]", "value": 0.05, "unit": "mol/mol"},
      {"measurement": "t1/2", "setting": "[1]", "value": 17, "unit": "h"},
      {"measurement": "Activity", "setting": "[7]", "value": 1.26, "unit": "mol/mol"},
      {"measurement": "t1/2", "setting": "[2]", "value": 0.85, "unit": "h"},
      {"measurement": "t1/2", "setting": "[8]", "value": 12, "unit": "h"}
    ]},
    {"smiles": "CCN(CC)/[N+]([O-])=N/O[C@@H]1O[C@@H](C)[C@@H](O)[C@@H](O)[C@@H]1O", "values": [
      {"measurement": "t1/2", "setting": "[1]", "value": "> 240", "unit": "h"},
      {"measurement": "t1/2", "setting": "[2]", "value": 0.067, "unit": "h"},
      {"measurement": "t1/2", "setting": "[8]", "value": "> 240", "unit": "h"}
    ]},
    {"smiles": "CCN(CC)/[N+]([O-])=N/O[C@H]1O[C@H](CO)[C@@H](O)[C@H](O)[C@@H]1O", "values": [
      {"measurement": "t1/2", "setting": "[2]", "value": 4.97, "unit": "h"},
      {"measurement": "t1/2", "setting": "[8]", "value": "> 240", "unit": "h"}
    ]},
    {"smiles": "CC(=O)N[C@H]1[C@H](O/N=[N+](\\[O-])N2CCCC2)O[C@H](CO)[C@@H](O)[C@@H]1O", "values": [
      {"measurement": "Activity", "setting": "[9]", "value": 1.69, "unit": "mol/mol"},
      {"measurement": "Activity", "setting": "[10]", "value": 0.12, "unit": "mol/mol"},
      {"measurement": "t1/2", "setting": "[1]", "value": "> 240", "unit": "h"},
      {"measurement": "Activity", "setting": "[11]", "value": 1.72, "unit": "mol/mol"},
      {"measurement": "Activity", "setting": "[12]", "value": 4},
      {"measurement": "Activity", "setting": "[13]", "value": 0.36, "unit": "mol/mol"},
      {"measurement": "t1/2", "setting": "[8]", "value": "> 240", "unit": "h"}
    ]},
    {"smiles": "CCN(CC)/[N+]([O-])=N/O[C@H]1C[C@@H](O)[C@H](O)[C@@H](CO)O1", "values": [
      {"measurement": "t1/2", "setting": "[2]", "value": 0.383, "unit": "h"},
      {"measurement": "t1/2", "setting": "[8]", "value": 12, "unit": "h"},
      {"measurement": "t1/2", "setting": "[14]", "value": 28.8, "unit": "h"}
    ]},
    {"smiles": "CCN(CC)/[N+]([O-])=N\\OC1CCCCO1", "note": "(configuration not stated)", "values": [
      {"measurement": "t1/2", "setting": "[15]", "value": 2.9, "unit": "min"},
      {"measurement": "t1/2", "setting": "[16]", "value": 2.7, "unit": "min"},
      {"measurement": "t1/2", "setting": "[17]", "value": 3.5, "unit": "min"},
      {"measurement": "t1/2", "setting": "[18]", "value": 3.2, "unit": "min"},
      {"measurement": "t1/2", "setting": "[19]", "value": 2.5, "unit": "min"},
      {"measurement": "t1/2", "setting": "[20]", "value": 3.1, "unit": "min"},
      {"measurement": "t1/2", "setting": "[21]", "value": 3.5, "unit": "min"}
    ]}
  ]
}
